Screens as filed in PubChem BioAssay.
Shown are actives, neighbours in structure and some others; about 2.4% of the full set was active somewhere.
HNF4A DNA FP: change in binding of human HNF4A to DNA, primary screen, biochemical, fluorescence polarization, FITC-DNA; Hepatocyte nuclear factor 4-alpha (Homo sapiens), P41235; 1 h; activity change, % at 10 µM; hit rate 0.3% among 360,000; AID 1224865, 2016; in the data active = activity change above about 30%, passing the limit was not always enough
Target sequence (P41235 whole entry, looked up): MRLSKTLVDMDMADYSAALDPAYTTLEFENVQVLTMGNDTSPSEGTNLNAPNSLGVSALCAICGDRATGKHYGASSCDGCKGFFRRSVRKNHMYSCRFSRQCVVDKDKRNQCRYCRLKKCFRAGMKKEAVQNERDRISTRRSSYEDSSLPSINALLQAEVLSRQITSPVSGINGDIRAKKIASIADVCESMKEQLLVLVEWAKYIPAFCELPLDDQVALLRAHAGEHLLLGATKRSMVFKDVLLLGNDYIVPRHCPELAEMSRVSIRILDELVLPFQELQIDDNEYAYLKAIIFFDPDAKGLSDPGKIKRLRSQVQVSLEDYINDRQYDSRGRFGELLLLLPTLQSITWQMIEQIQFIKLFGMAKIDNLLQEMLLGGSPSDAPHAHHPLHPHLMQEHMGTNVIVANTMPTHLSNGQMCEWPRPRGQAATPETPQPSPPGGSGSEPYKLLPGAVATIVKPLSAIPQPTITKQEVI
Rin1 Abl inh: inhibitors of Rin1-Abl protein binding, primary screen, biochemical, TR-FRET. Tyrosine-protein kinase ABL1 (Homo sapiens) + Ras and Rab interactor 1 (Homo sapiens), …. inhibition, % at 7.35 µM. hit rate 0.4% among 360,000. AID 588664, 2011; in the data active = inhibition above about 5%, passing the limit was not always enough
Neddyl block: inhibitors of cullin neddylation, primary screen, biochemical, TR-FRET, uHTS, NAE and Ubc12 | inhibition, % at 25 µM | AID 651699, 2012 | NEDD8-conjugating enzyme Ubc12 (Homo sapiens) + NEDD8-activating enzyme E1 regulatory … | hit rate 0.58% among 360,000; in the data active = inhibition above about 36%
TPT1 inhibitor: Candida albicans TPT1 enzyme inhibitors, primary screen, biochemical, fluorescence polarization; recombinant caTPT1, FP RNA substrate dephosphorylation; hit rate 0.81% among 300,000; inhibition, % at 5 µM;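 active = inhibition above the mean of all tested compounds plus 3 SD, set per screening campaign, cut at about 24% in these data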;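 note: plate controls were DMSO alone for no effect and ferristatin control at 100 nM for full effect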
Rpn11 block: Rpn11 (PSMD14) deubiquitinase inhibitors, primary screen, biochemical, fluorescence polarization, uHTS | human 26S proteasome, Ub4-pepOG fluorescence polarization; 20S core pre-blocked with epoxomicin | inhibition, % at 20 µM | hit rate 0.59% among 360,000 | AID 588493, 2011;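 active = inhibition at 20 µM, scaled to each plate's controls, above about 33%, limit read from the data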
CSN deneddyl inh: inhibitors of CSN-mediated cullin deneddylation, primary screen, biochemical, fluorescence polarization, uHTS; Purified CSN, SCF-Nedd8-OG deneddylation; inhibition, % at 12.5 µM; hit rate 0.38% among 360,000;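 active = pattern-corrected inhibition above about 35%, with an unprinted fluorescence ratio check between 0.5 and 1.5, limit read from the data, passing the limit was not always enough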;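 note: 0% = enzyme with substrate and 100% = substrate without enzyme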
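Assay system: Purified human Csn5 enzyme expressed in HEK293T cells | Amount: Enzyme 0.24 nM | Measured by: Fluorescence polarization readout | Medium: Tris/NaCl/DTT buffer, pH 7.5 | Compound dosing: One concentration, 12.5 µM, 0.25% DMSO | Times: 90 min incubation of compound, enzyme and substrate at room temperature | Control set: no-enzyme wells high, enzyme-with-substrate wells low | Read-out: % inhibition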
Neddyl inh conf: blockade of NEDD8 conjugation to cullin – biochemical, TR-FRET, single concentration, confirmation | shares compounds with Neddyl block | TR-FRET cullin neddylation biochemical assay | calls only at 25 µM | hit rate 13% among 1,800; in the data active = inhibition above about 40%;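 note: neddylation substrate is the cullin 1 ring ligase complex with SKP2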
The depositor's hits bear a star.

How did CSc1ncc(CN2CCc3c([nH]c4ccccc34)C2c2cccc(O)c2)cn1 (stereo not drawn) do in these assays?
HNF4A DNA FP: 0; Rin1 Abl inh: 0; Neddyl block: 26; TPT1 inhibitor: 0; Rpn11 block: 5; CSN deneddyl inh: -4

How did CCc1ccc(-c2ccc3nnc(SCC(=O)NCC4CCCO4)n3n2)cc1 (stereo not drawn) do in these assays?
HNF4A DNA FP: 0; Rin1 Abl inh: -5; Neddyl block: 59*; TPT1 inhibitor: -1; Rpn11 block: 1; CSN deneddyl inh: 6

How did Cc1cc(C)n2c3c(c(C#N)c2n1)CCCC3 do in these assays?
HNF4A DNA FP: -1; Rin1 Abl inh: -3; Neddyl block: 41*; TPT1 inhibitor: 10; Rpn11 block: 1; CSN deneddyl inh: 2; Neddyl inh conf: inactive

What do the screens show for `CCOc1ccc(N2C(=O)CC(N3CCN(c4ccccc4F)CC3)C2=O)cc1` (stereo not drawn)?
HNF4A DNA FP: -2; Rin1 Abl inh: -2; Neddyl block: -2; TPT1 inhibitor: -6; Rpn11 block: -2; CSN deneddyl inh: 1

How did O=C(N/N=C/c1cccnc1)c1cc2c(ccc3ccccc32)o1 do in these assays?
HNF4A DNA FP: 1; Rin1 Abl inh: -4; TPT1 inhibitor: -8; Rpn11 block: 12; CSN deneddyl inh: 55*

What do the screens show for `Cn1c(=O)c2nc(-c3ccccc3)c(-c3ccccc3)nc2n(C)c1=O`?
HNF4A DNA FP: 2; Rin1 Abl inh: 1; Neddyl block: 52*; TPT1 inhibitor: -4; Rpn11 block: -1; CSN deneddyl inh: -4; Neddyl inh conf: inactive

How did Nc1c(C(=O)O)sc2nc(-c3ccccc3)cc(-c3ccc(Cl)cc3)c12 do in these assays?
HNF4A DNA FP: 7; Rin1 Abl inh: -1; Neddyl block: -11; TPT1 inhibitor: 0; Rpn11 block: 14; CSN deneddyl inh: 5

How did COc1cc(/C=C/C(=O)/C=C(O)/C=C/c2ccc(O)c(OC)c2)ccc1O do in these assays?
HNF4A DNA FP: 117*; Rin1 Abl inh: 0; Neddyl block: -14; CSN deneddyl inh: 119

How did NNc1nc2ccccc2c(=O)n1Cc1ccccc1 do in these assays?
HNF4A DNA FP: -3; Rin1 Abl inh: 1; Neddyl block: 41*; TPT1 inhibitor: -5; Rpn11 block: 5; CSN deneddyl inh: -3; Neddyl inh conf: inactive

How did CC(C)NC(=O)/C(=C/c1ccco1)c1ccccc1 do in these assays?
HNF4A DNA FP: -1; Rin1 Abl inh: 3; Neddyl block: 39*; TPT1 inhibitor: -4; Rpn11 block: 5; CSN deneddyl inh: 3; Neddyl inh conf: inactive

How did Cc1onc(-c2c(Cl)cccc2Cl)c1/C(N)=N/OC(=O)C1CC1 do in these assays?
HNF4A DNA FP: -2; Rin1 Abl inh: 1; Neddyl block: 3; TPT1 inhibitor: 2; Rpn11 block: 12; CSN deneddyl inh: 3

How did CCC1CCCCN1CCCNC(=O)c1cc2c(=O)[nH]c3ccccc3c2n1C (stereo not drawn) do in these assays?
HNF4A DNA FP: -2; Rin1 Abl inh: 2; Neddyl block: 40*; TPT1 inhibitor: -1; Rpn11 block: 6; CSN deneddyl inh: -1; Neddyl inh conf: inactive

How did Cc1ccc(NC(=O)COC(=O)C2CC3C=CC2C3)cc1S(=O)(=O)N1CCCCC1 (stereo not drawn) do in these assays?
HNF4A DNA FP: 0; Rin1 Abl inh: -3; Neddyl block: 3; TPT1 inhibitor: -2; Rpn11 block: -1; CSN deneddyl inh: 7

Results for Cc1cccc(-n2ncc3c(NCCCO)ncnc32)c1 ?
HNF4A DNA FP: -3; Rin1 Abl inh: 3; Neddyl block: 39*; TPT1 inhibitor: 2; Rpn11 block: -6; CSN deneddyl inh: 1; Neddyl inh conf: inactive

What do the screens show for `CN1CCCN(S(=O)(=O)c2ccccc2)c2nc3ccccc3nc21`?
HNF4A DNA FP: 3; Rin1 Abl inh: 0; Neddyl block: 33; Rpn11 block: 10; CSN deneddyl inh: 12

How did CCNC(=O)/C(C#N)=C/c1c(N2CCN(c3ccccc3)CC2)nc2ccccn2c1=O do in these assays?
HNF4A DNA FP: -1; Rin1 Abl inh: 0; Neddyl block: 43*; Rpn11 block: -6; CSN deneddyl inh: 5; Neddyl inh conf: active

What do the screens show for `COC(=O)c1cc2c(ccn2-c2ccc(F)cc2)n1CC(=O)C(C)(C)C`?
HNF4A DNA FP: -2; Rin1 Abl inh: 0; Neddyl block: -4; TPT1 inhibitor: 2; Rpn11 block: -6; CSN deneddyl inh: -6

Results for COc1cc(/C=C2\C(=O)NN(c3ccc(C)cc3)C2=O)cc([N+](=O)[O-])c1O ?
HNF4A DNA FP: -2; Rin1 Abl inh: -1; Neddyl block: -30; TPT1 inhibitor: -4; Rpn11 block: 3; CSN deneddyl inh: 0

How did COc1ccccc1Nc1cc(C)nc2c(C)ccc([N+](=O)[O-])c12 do in these assays?
HNF4A DNA FP: -4; Rin1 Abl inh: -1; Neddyl block: 45*; TPT1 inhibitor: 3; Rpn11 block: -8; CSN deneddyl inh: -6; Neddyl inh conf: inactive

Results for COc1cc2cc(Oc3ccc4ccc(=O)oc4c3)c(=O)oc2cc1OC1OC(COC(=O)CC(C)(O)CC(=O)O)C(O)C(O)C1O (stereo not drawn) ?
HNF4A DNA FP: -5; Rin1 Abl inh: 2; TPT1 inhibitor: -3; Rpn11 block: -7; CSN deneddyl inh: 9

Results for CCc1nnc(NC(=O)c2ccc(-c3ccccc3F)o2)s1 ?
HNF4A DNA FP: -2; Rin1 Abl inh: 1; Neddyl block: 42*; TPT1 inhibitor: 1; Rpn11 block: 0; CSN deneddyl inh: 6; Neddyl inh conf: inactive

Results for Cc1cc(=O)oc2cc(OCC(=O)N3CCOCC3)c(Cl)cc12 ?
HNF4A DNA FP: 0; Rin1 Abl inh: 0; Rpn11 block: 1; CSN deneddyl inh: -3

Results for COc1cc(C=C(C#N)c2ccc([N+](=O)[O-])cc2)ccc1O ?
HNF4A DNA FP: 12; Rin1 Abl inh: 0; Neddyl block: -40; Rpn11 block: 9; CSN deneddyl inh: 6

What do the screens show for `NCCN1CCN(CC(=O)N2c3ccccc3C(=O)Nc3cccnc32)CC1`?
HNF4A DNA FP: 5; Rin1 Abl inh: 0; Neddyl block: -26; TPT1 inhibitor: -3; Rpn11 block: 1; CSN deneddyl inh: -6
